Calls of active or inactive are those of the source. The calls are words filed in the database; no cut-off is given here. Where a SMILES comes first, the peptide text is derived from it. [ ]: non-standard residue; d: D form. The star is where a group is joined. Butanoyl(4-cHex) = O=C(CCCC1CCCCC1)*; Propanoyl(3-cHex) = O=C(CCC1CCCCC1)*; Butanoyl(4-Ph) = O=C(CCCc1ccccc1)*; Hydrocinnamoyl = O=C(CCc1ccccc1)*; Cha = N[C@@H](CC1CCCCC1)C(=O)O; Agb = N=C(N)NCC[C@H](N)C(=O)O; Agp = N=C(N)NC[C@H](N)C(=O)O; Chg = N[C@H](C(=O)O)C1CCCCC1; Nle = CCCC[C@H](N)C(=O)O; Dab = NCC[C@H](N)C(=O)O; Dap = NC[C@H](N)C(=O)O
What follows are molecules tested against Neuromedin-U receptor 2 (Homo sapiens, UniProt Q9GZQ4) (assay: Agonist activity at human NMUR2 expressed in HEK293 cells at 1 to 100 nM by calcium mobilization assay relative to NMU).
Type: functional, cell-based
Procedure, shortened: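 HEK293 cells transiently transfected with human NMUR1 or NMUR2 plasmid (FuGENE6), reseeded 18 h post-transfection at 4.0 × 10^4 cells/well on poly-D-lysine. After 18 h, loaded 40 min with 4 μM Fluo-4-AM in HBSS/HEPES/probenecid buffer pH 7.4 with 1% FCS, then washed. Peptides in buffer with 0.05% BSA and 0.001% Triton X-100. Maximal FLIPR signal expressed as % of hNMU at 1000 nM.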

Chain of Neuromedin-U receptor 2 (Q9GZQ4 whole entry): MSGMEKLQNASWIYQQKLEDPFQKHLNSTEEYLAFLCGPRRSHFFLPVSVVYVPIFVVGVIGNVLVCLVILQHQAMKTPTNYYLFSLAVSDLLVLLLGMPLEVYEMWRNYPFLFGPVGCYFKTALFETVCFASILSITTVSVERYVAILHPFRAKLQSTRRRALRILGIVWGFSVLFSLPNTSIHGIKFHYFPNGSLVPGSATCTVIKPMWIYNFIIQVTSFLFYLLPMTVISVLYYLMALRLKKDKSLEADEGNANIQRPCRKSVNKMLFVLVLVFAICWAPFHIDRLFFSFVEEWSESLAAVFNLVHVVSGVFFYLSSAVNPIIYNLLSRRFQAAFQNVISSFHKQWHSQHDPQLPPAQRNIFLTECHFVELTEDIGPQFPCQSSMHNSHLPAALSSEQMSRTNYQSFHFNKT

Row | Structure (SMILES) | Activity
1 | CC(C)C[C@H](NC(=O)CCc1ccccc1)C(=O)N[C@@H](Cc1ccccc1)C(=O)N[C@@H](CCCCN)C(=O)N1CCC[C@H]1C(=O)N[C@@H](CCCNC(=N)N)C(=O)N[C@@H](CC(N)=O)C(N)=O (Hydrocinnamoyl-LFKPRN-NH2) | inactive
2 | CC(C)C[C@H](NC(=O)CCc1ccccc1)C(=O)N[C@@H](Cc1ccccc1)C(=O)N[C@@H](CCNC(=N)N)C(=O)N1CCC[C@H]1C(=O)N[C@@H](CCCNC(=N)N)C(=O)N[C@@H](CC(N)=O)C(N)=O (Hydrocinnamoyl-LF[Agb]PRN-NH2) | Active
3 | CC(C)C[C@H](NC(=O)CCc1ccccc1)C(=O)N[C@@H](Cc1ccccc1)C(=O)N[C@@H](CNC(=N)N)C(=O)N1CCC[C@H]1C(=O)N[C@@H](CCCNC(=N)N)C(=O)N[C@@H](CC(N)=O)C(N)=O (Hydrocinnamoyl-LF[Agp]PRN-NH2) | Active
4 | CC(C)C[C@H](NC(=O)CCc1ccccc1)C(=O)N[C@@H](Cc1ccccc1)C(=O)N[C@@H](CCN)C(=O)N1CCC[C@H]1C(=O)N[C@@H](CCCNC(=N)N)C(=O)N[C@@H](CC(N)=O)C(N)=O (Hydrocinnamoyl-LF[Dab]PRN-NH2) | Active
5 | CC(C)C[C@H](NC(=O)CCc1ccccc1)C(=O)N[C@@H](Cc1ccccc1)C(=O)N[C@@H](CN)C(=O)N1CCC[C@H]1C(=O)N[C@@H](CCCNC(=N)N)C(=O)N[C@@H](CC(N)=O)C(N)=O (Hydrocinnamoyl-LF[Dap]PRN-NH2) | Active
6 | CC(C)C[C@H](NC(=O)CCCc1ccccc1)C(=O)N[C@@H](Cc1ccccc1)C(=O)N[C@@H](CCCNC(=N)N)C(=O)N1CCC[C@H]1C(=O)N[C@@H](CCCNC(=N)N)C(=O)N[C@@H](CC(N)=O)C(N)=O ({Butanoyl(4-Ph)}-LFRPRN-NH2) | Active

Results, then the molecule that gave them:

Row | Activity | Structure (SMILES)
7 | Active | CC(C)C[C@H](NC(=O)CCc1ccccc1)C(=O)N[C@@H](CC1CCCCC1)C(=O)N[C@@H](CCCNC(=N)N)C(=O)N1CCC[C@H]1C(=O)N[C@@H](CCCNC(=N)N)C(=O)N[C@@H](CC(N)=O)C(N)=O (Hydrocinnamoyl-L[Cha]RPRN-NH2)
8 | Active | CC(C)C[C@H](NC(=O)CCCC1CCCCC1)C(=O)N[C@@H](Cc1ccccc1)C(=O)N[C@@H](CCCNC(=N)N)C(=O)N1CCC[C@H]1C(=O)N[C@@H](CCCNC(=N)N)C(=O)N[C@@H](CC(N)=O)C(N)=O ({Butanoyl(4-cHex)}-LFRPRN-NH2)
9 | Active | CC(C)C[C@H](NC(=O)CCC1CCCCC1)C(=O)N[C@@H](Cc1ccccc1)C(=O)N[C@@H](CCCNC(=N)N)C(=O)N1CCC[C@H]1C(=O)N[C@@H](CCCNC(=N)N)C(=O)N[C@@H](CC(N)=O)C(N)=O ({Propanoyl(3-cHex)}-LFRPRN-NH2)
10 | Active | CC[C@H](C)[C@H](NC(=O)[C@H](CC(C)C)NC(=O)CCC1CCCCC1)C(=O)N[C@@H](CN)C(=O)N1CCC[C@H]1C(=O)N[C@@H](CCCNC(=N)N)C(=O)N[C@@H](CC(N)=O)C(N)=O ({Propanoyl(3-cHex)}-LI[Dap]PRN-NH2)
11 | Active | CC(C)C[C@H](NC(=O)CCC1CCCCC1)C(=O)N[C@@H](CC1CCCCC1)C(=O)N[C@@H](CCCNC(=N)N)C(=O)N1CCC[C@H]1C(=O)N[C@@H](CCCNC(=N)N)C(=O)N[C@@H](CC(N)=O)C(N)=O ({Propanoyl(3-cHex)}-L[Cha]RPRN-NH2)
12 | Active | CC(C)C[C@H](NC(=O)CCC1CCCCC1)C(=O)N[C@@H](CC1CCCCC1)C(=O)N[C@@H](CN)C(=O)N1CCC[C@H]1C(=O)N[C@@H](CCCNC(=N)N)C(=O)N[C@@H](CC(N)=O)C(N)=O ({Propanoyl(3-cHex)}-L[Cha][Dap]PRN-NH2)
13 | Active | CC(C)C[C@H](NC(=O)CCC1CCCCC1)C(=O)N[C@H](C(=O)N[C@@H](CN)C(=O)N1CCC[C@H]1C(=O)N[C@@H](CCCNC(=N)N)C(=O)N[C@@H](CC(N)=O)C(N)=O)C1CCCCC1 ({Propanoyl(3-cHex)}-L[Chg][Dap]PRN-NH2)
14 | Active | CCCC[C@H](NC(=O)[C@H](CC(C)C)NC(=O)CCC1CCCCC1)C(=O)N[C@@H](CN)C(=O)N1CCC[C@H]1C(=O)N[C@@H](CCCNC(=N)N)C(=O)N[C@@H](CC(N)=O)C(N)=O ({Propanoyl(3-cHex)}-L[Nle][Dap]PRN-NH2)

Reference: ChEMBL document CHEMBL3351814, “Discovery of selective hexapeptide agonists to human neuromedin U receptors types 1 and 2” (J Med Chem, 2014)
